Measurements of several laboratories.
Lines come from different studies, so protocols differ.
Target: Mitogen-activated protein kinase 1 (MAPK1, Homo sapiens, UniProt P28482)

Compound	observed	method	tested at	remaining binding
C[C@@H]1CCN(c2nccc(-c3cnn4ncccc34)n2)C1	binding		1 µM	88%
Cn1nc(C(=O)NCc2ccc(C(=O)O)cc2)cc1-c1ccc2[nH]ccc2c1	cell-free assay	competition with immobilised ligand	0.1 µM	94%
c1cncc(-c2cccc(Nc3nccc(NC4CCCCC4)n3)c2)c1	binding	competition with immobilised ligand	10 µM	92%
C[C@H](c1cccc(C#N)c1)n1cc(Cl)cc(C(N)=O)c1=N	cell-free assay	competition with immobilised ligand	1 µM	93%
CN(C)c1nccc(-c2cnn3ncccc23)n1	binding		1 µM	100%
COc1cnc(Nc2cccc(S(N)(=O)=O)c2)nc1N1CCN(c2ccccc2)C(=O)C1	binding	competition with immobilised ligand	1 µM	100%
F[C@@H]1CCN(c2nccc(-c3cnn4ncccc34)n2)C1	binding		1 µM	100%
O=C(Nc1c[nH]nc1C(=O)NC1CCNCC1)c1cc(F)cc(F)c1	binding	competition with immobilised ligand	1 µM	100%
C=CC(=O)N1CCC(C(=O)NCC(=O)N2CCN(c3nc(-c4cnc(N)nc4C(F)F)nc(N4CCOCC4)n3)CC2)CC1	binding	competition with immobilised ligand	1 µM	98%
O=C(c1ccc(Nc2ncc(Cl)c(-c3ccc(Cl)s3)n2)cc1)N1CCC(N2CCCC2)CC1	binding	competition with immobilised ligand	1 µM	100%
C[C@@H]1CN(c2cc(-c3n[nH]c4ccc(OC5(C)CC5)cc34)ncn2)C[C@H](C)O1	cell-free assay	competition with immobilised ligand	0.1 µM	98%
CCN1CCN(Cc2ccc(C(=O)Nc3ccc(C)c(Oc4ccc5c(c4)CC(=O)N5)c3)cc2C(F)(F)F)CC1	binding	competition with immobilised ligand	1 µM	100%
CN(CCCC(F)(F)F)c1nccc(-c2cnn3ncccc23)n1	binding		1 µM	100%
FC(F)(F)c1ccc2c(c1)nc(-c1cccnc1)n2C1CC1	cell-free assay	competition with immobilised ligand	1 µM	100%
N[C@@H]1CCN(c2nccc(-c3cnn4ncccc34)n2)C1	binding		1 µM	100%
Nc1ncc2c(n1)-c1c([nH]c3ccc(C#CC4CC4)cc13)CCCC2	binding	competition with immobilised ligand	1 µM	100%
O=C(c1ccc(Nc2nccc(-c3cc4ccccc4s3)n2)cc1)N1CCC(N2CCCC2)CC1	binding	competition with immobilised ligand	1 µM	100%
COc1ncc2cc3ccccc3nc2c1C#N	cell-free assay	competition with immobilised ligand	5 µM	100%
CCCOc1ccc([C@H]2[C@H](C(=O)O)[C@@H](c3ccc4c(c3)OCO4)CN2CC(=O)Nc2c(CC)cccc2CC)cc1	cell-free assay	competition with immobilised ligand	1 µM	100%
CC1CCCN1c1nccc(-c2cnn3ncccc23)n1 (stereo not shown)	binding		1 µM	95%
CSc1cccnc1N1CCN(Cc2nc3ccccc3[nH]2)CC1	cell-free assay	competition with immobilised ligand	1 µM	93%
O=C(NCCCN1CCOCC1)c1ccc(Nc2nccc(-c3cc4ccccc4s3)n2)cc1	binding	competition with immobilised ligand	1 µM	89%
